Laboratory results as given in ChEMBL document CHEMBL4145683, “Total Synthesis and Structure-Activity Relationships Study of Odilorhabdins, a New Class of Peptides Showing Potent Antibacterial Activity” (J Med Chem, 2018).
Values after ≈ are worked out from the molar mass of the structure shown. Positions of bridges follow the written chain, without caps; N, C: chain ends. Non-standard residues stand in square brackets, D forms with d. Residues, ends and D or L forms follow the SMILES beside them. *: point of attachment. Dab(3S-OH) = NC[C@H](O)[C@H](N)C(=O)O; ΔZArg = N=C(N)NCC/C=C(\N)C(=O)O; aThr = C[C@H](O)[C@H](N)C(=O)O; dOrn = NCCC[C@@H](N)C(=O)O; X1 = CC[C@H](C)CCCCC(=O)*; Dab = NCC[C@H](N)C(=O)O; NH(CH2)4NH2 = NCCCCN*

Columns and labels:
[1] = system: Klebsiella pneumoniae; assay: Antimicrobial activity against Klebsiella pneumoniae ATCC 43816 by broth microdilution method; format: functional
Method in brief: (§1)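 Broth microdilution MIC per CLSI M07-A10, with inoculum prepared by direct colony suspension. Reference strains were from ATCC and NCTC.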

[2] = system: Escherichia coli; assay: Inhibition of bacterial protein synthesis in cell-free Escherichia coli incubated for 1 hr and measured for every 20 mins by bacterial cell-free transcription-translation assay; format: functional; conditions: Escherichia coli
Method in brief: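 E. coli cell-free coupled transcription-translation used a GFP gene in pEXP5-CT as template, started with 1 μg plasmid in 50 μL reactions. Feed buffer was added at 30 min, with incubation at 30 °C. Fluorescence (ex 475/em 520 nm) was read every 20 min. IC50 was taken at 1 h after feed addition from a four-parameter log(inhibitor)–response fit. Duplicates.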

[3] = system: Escherichia coli; assay: microbe, parasite or virus in culture; conditions: ATCC 25922
[4] = system: Klebsiella pneumoniae; assay: Antimicrobial activity against Klebsiella pneumoniae ATCC 13883 by broth microdilution method; format: functional; method in brief: as §1
[5] = system: Klebsiella pneumoniae; assay: Antimicrobial activity against Klebsiella pneumoniae ATCC BAA-1905 by broth microdilution method; format: functional; method in brief: as §1
[6] = system: Klebsiella pneumoniae; assay: Antimicrobial activity against Klebsiella pneumoniae ATCC BAA-1904 by broth microdilution method; format: functional; method in brief: as §1
[7] = system: Klebsiella pneumoniae; assay: Antimicrobial activity against Klebsiella pneumoniae NCTC 13438 by broth microdilution method; format: functional; method in brief: as §1
[8] = system: Klebsiella pneumoniae; assay: Antimicrobial activity against Klebsiella pneumoniae NCTC 13439 by broth microdilution method; format: functional; method in brief: as §1
[9] = system: Klebsiella pneumoniae; assay: Antimicrobial activity against Klebsiella pneumoniae ATCC BAA-2146 by broth microdilution method; format: functional; method in brief: as §1
[10] = system: Klebsiella pneumoniae; assay: Antimicrobial activity against Klebsiella pneumoniae ATCC BAA-2472 by broth microdilution method; format: functional; method in brief: as §1
[11] = system: Klebsiella pneumoniae; assay: Antimicrobial activity against Klebsiella pneumoniae ATCC BAA-2473 by broth microdilution method; format: functional; method in brief: as §1
[12] = system: Klebsiella pneumoniae; assay: Antimicrobial activity against Klebsiella pneumoniae NCTC 13443 by broth microdilution method; format: functional; method in brief: as §1
[13] = system: Klebsiella pneumoniae; assay: Antimicrobial activity against Klebsiella pneumoniae NCTC 13442 by broth microdilution method; format: functional
Method in brief: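 CLSI broth microdilution with direct colony suspension inoculum, per CLSI M07-A10. Reference strain taken from the NCTC collection.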

[14] = system: Escherichia coli; assay: Antimicrobial activity against Escherichia coli ATCC BAA-2340 by broth microdilution method; format: functional; method in brief: as §1
[15] = system: Escherichia coli; assay: Antimicrobial activity against Escherichia coli ATCC BAA-2452 by broth microdilution method; format: functional; method in brief: as §1
[16] = system: Escherichia coli; assay: Antimicrobial activity against Escherichia coli ATCC BAA-2469 by broth microdilution method; format: functional; method in brief: as §1
[17] = system: Enterobacter cloacae; assay: Antimicrobial activity against Enterobacter cloacae ATCC BAA-2468 by broth microdilution method; format: functional
[18] = Klebsiella pneumoniae, ATCC 43816, read-out: MIC

C[C@H](NC(=O)[C@@H]1CCCN1C(=O)[C@@H](CCCN)NC(=O)CNC(=O)[C@@H](NC(=O)[C@@H](NC(=O)[C@@H](N)CCCCN)[C@@H](O)CN)[C@@H](O)CN)C(=O)N[C@@H](CCCCN)C(=O)N/C(=C\CCNC(=N)N)C(=O)N[C@@H](CCCCN)C(=O)NCCCCN (H-K[Dab(3S-OH)][Dab(3S-OH)]G[dOrn]PAK[ΔZArg]K-{NH(CH2)4NH2})
MIC [1, 18]: 8 µg/mL (≈ 6.68 µM)
IC50 [2]: 0.39 µM
MIC [3]: 8 µg/mL (≈ 6.68 µM)

C[C@H](NC(=O)[C@H](CCCCN)NC(=O)[C@H](Cc1cnc[nH]1)NC(=O)[C@@H]1CCCN1C(=O)[C@@H](CCCN)NC(=O)CNC(=O)[C@@H](NC(=O)[C@@H](NC(=O)[C@@H](N)CCCCN)[C@@H](O)CN)[C@@H](O)CN)C(=O)N[C@@H](CCCCN)C(=O)NCCCCN (H-K[Dab(3S-OH)][Dab(3S-OH)]G[dOrn]PHKAK-{NH(CH2)4NH2})
MIC [1, 18]: 64 µg/mL (≈ 54.2 µM)
IC50 [2]: 2.4 µM
MIC [3]: > 64 µg/mL

N=C(N)NCCC[C@H](NC(=O)[C@H](CCCCN)NC(=O)[C@H](Cc1cnc[nH]1)NC(=O)[C@@H]1CCCN1C(=O)[C@@H](CCCN)NC(=O)CNC(=O)[C@@H](NC(=O)[C@@H](NC(=O)[C@@H](N)CCCCN)[C@@H](O)CN)[C@@H](O)CN)C(=O)N[C@@H](CCCCN)C(=O)NCCCCN (H-K[Dab(3S-OH)][Dab(3S-OH)]G[dOrn]PHKRK-{NH(CH2)4NH2})
MIC [1, 18]: 8 µg/mL (≈ 6.32 µM)
IC50 [2]: 1.53 µM
MIC [3]: 32 µg/mL (≈ 25.3 µM)

N=C(N)NCCC[C@@H](NC(=O)[C@H](CCCCN)NC(=O)[C@H](Cc1cnc[nH]1)NC(=O)[C@@H]1CCCN1C(=O)[C@@H](CCCN)NC(=O)CNC(=O)[C@@H](NC(=O)[C@@H](NC(=O)[C@@H](N)CCCCN)[C@@H](O)CN)[C@@H](O)CN)C(=O)N[C@@H](CCCCN)C(=O)NCCCCN (H-K[Dab(3S-OH)][Dab(3S-OH)]G[dOrn]PHK[dR]K-{NH(CH2)4NH2})
MIC [1, 18]: 16 µg/mL (≈ 12.6 µM)
IC50 [2]: 0.98 µM
MIC [3]: 16 µg/mL (≈ 12.6 µM)

N=C(N)NCC/C=C(\NC(=O)[C@H](CCCCN)NC(=O)[C@H](Cc1cnc[nH]1)NC(=O)[C@@H]1CCCN1C(=O)[C@@H](CCCN)NC(=O)CNC(=O)[C@@H](NC(=O)[C@@H](NC(=O)[C@@H](N)CCCCN)[C@@H](O)CN)[C@@H](O)CN)C(=O)O (H-K[Dab(3S-OH)][Dab(3S-OH)]G[dOrn]PHK[ΔZArg]-OH)
MIC [1, 18]: 4 µg/mL (≈ 3.75 µM)
IC50 [2]: 0.43 µM
MIC [3]: 16 µg/mL (≈ 15 µM)

C[C@H](NC(=O)/C(=C/CCNC(=N)N)NC(=O)[C@H](CCCCN)NC(=O)[C@H](Cc1cnc[nH]1)NC(=O)[C@@H]1CCCN1C(=O)[C@@H](CCCN)NC(=O)CNC(=O)[C@@H](NC(=O)[C@@H](NC(=O)[C@@H](N)CCCCN)[C@@H](O)CN)[C@@H](O)CN)C(=O)NCCCCN (H-K[Dab(3S-OH)][Dab(3S-OH)]G[dOrn]PHK[ΔZArg]A-{NH(CH2)4NH2})
MIC [1, 18]: 8 µg/mL (≈ 6.63 µM)
IC50 [2]: 1.04 µM
MIC [3]: 8 µg/mL (≈ 6.63 µM)

N=C(N)NCC/C=C(\NC(=O)[C@H](CCCCN)NC(=O)[C@H](Cc1cnc[nH]1)NC(=O)[C@@H]1CCCN1C(=O)[C@@H](CCCN)NC(=O)CNC(=O)[C@@H](NC(=O)[C@@H](NC(=O)[C@@H](N)CCCCN)[C@@H](O)CN)[C@@H](O)CN)C(=O)N[C@@H](CCCCN)C(=O)O (H-K[Dab(3S-OH)][Dab(3S-OH)]G[dOrn]PHK[ΔZArg]K-OH)
MIC [1, 18]: 4 µg/mL (≈ 3.35 µM)
IC50 [2]: 0.36 µM
MIC [3]: 16 µg/mL (≈ 13.4 µM)

N=C(N)NCC/C=C(\NC(=O)[C@H](CCCCN)NC(=O)[C@H](Cc1cnc[nH]1)NC(=O)[C@@H]1CCCN1C(=O)[C@@H](CCCN)NC(=O)CNC(=O)[C@H](CCN)NC(=O)[C@@H](NC(=O)[C@@H](N)CCCCN)[C@@H](O)CN)C(=O)N[C@@H](CCCCN)C(=O)NCCCCN (H-K[Dab(3S-OH)][Dab]G[dOrn]PHK[ΔZArg]K-{NH(CH2)4NH2})
MIC [1, 18]: 4 µg/mL (≈ 3.2 µM)
IC50 [2]: 1.1 µM
MIC [3]: 4 µg/mL (≈ 3.2 µM)

C[C@H](O)[C@H](NC(=O)[C@@H](NC(=O)[C@@H](N)CCCCN)[C@@H](O)CN)C(=O)NCC(=O)N[C@H](CCCN)C(=O)N1CCC[C@H]1C(=O)N[C@@H](Cc1cnc[nH]1)C(=O)N[C@@H](CCCCN)C(=O)N/C(=C\CCNC(=N)N)C(=O)N[C@@H](CCCCN)C(=O)NCCCCN (H-K[Dab(3S-OH)][aThr]G[dOrn]PHK[ΔZArg]K-{NH(CH2)4NH2})
MIC [1, 18]: 8 µg/mL (≈ 6.4 µM)
IC50 [2]: 1 µM
MIC [3]: 8 µg/mL (≈ 6.4 µM)

N=C(N)NCC/C=C(\NC(=O)[C@H](CCCCN)NC(=O)[C@H](Cc1cnc[nH]1)NC(=O)[C@@H]1CCCN1C(=O)[C@@H](CCCN)NC(=O)CNC(=O)[C@@H](NC(=O)[C@H](CCN)NC(=O)[C@@H](N)CCCCN)[C@@H](O)CN)C(=O)N[C@@H](CCCCN)C(=O)NCCCCN (H-K[Dab][Dab(3S-OH)]G[dOrn]PHK[ΔZArg]K-{NH(CH2)4NH2})
MIC [1, 18]: 64 µg/mL (≈ 51.3 µM)
IC50 [2]: 5.91 µM
MIC [3]: > 64 µg/mL

CC[C@H](C)CCCCC(=O)N[C@@H](CCN)C(=O)N[C@H](C(=O)N[C@@H](CCN)C(=O)N[C@H]1CCNC(=O)[C@H]([C@@H](C)O)NC(=O)[C@H](CCN)NC(=O)[C@H](CCN)NC(=O)[C@H](CC(C)C)NC(=O)[C@@H](Cc2ccccc2)NC(=O)[C@H](CCN)NC1=O)[C@@H](C)O (X1-[Dab]T[Dab][Dab][Dab][dF]L[Dab][Dab]T; lactam 4-C)
MIC [1, 18]: 0.5 µg/mL (≈ 0.415 µM)
MIC [4]: 1 µg/mL (≈ 0.831 µM)
MIC [5]: 0.5 µg/mL (≈ 0.415 µM)
MIC [6]: 0.5 µg/mL (≈ 0.415 µM)
MIC [7]: 0.5 µg/mL (≈ 0.415 µM)
MIC [8]: 0.5 µg/mL (≈ 0.415 µM)
MIC [9]: 1 µg/mL (≈ 0.831 µM)
MIC [10]: 0.5 µg/mL (≈ 0.415 µM)
MIC [11]: 0.5 µg/mL (≈ 0.415 µM)
MIC [12]: 0.5 µg/mL (≈ 0.415 µM)
MIC [13]: 0.5 µg/mL (≈ 0.415 µM)
MIC [14]: 0.5 µg/mL (≈ 0.415 µM)
MIC [15]: 0.5 µg/mL (≈ 0.415 µM)
MIC [16]: 0.5 µg/mL (≈ 0.415 µM)
MIC [17]: 0.5 µg/mL (≈ 0.415 µM)
MIC [3]: 0.5 µg/mL (≈ 0.415 µM)

CO/N=C(\C(=O)N[C@@H]1C(=O)N2C(C(=O)O)=C(CSc3nc(=O)c(O)nn3C)CS[C@H]12)c1csc(N)n1 [CEFTRIAXONE]
MIC [1, 18]: ≤ 0.125 µg/mL
MIC [4]: < 0.25 µg/mL
MIC [5]: > 64 µg/mL
MIC [6]: > 64 µg/mL
MIC [7]: > 64 µg/mL
MIC [8]: > 64 µg/mL
MIC [9]: > 64 µg/mL
MIC [10]: > 64 µg/mL
MIC [11]: > 64 µg/mL
MIC [12]: > 64 µg/mL
MIC [13]: 8 µg/mL (≈ 14.4 µM)
MIC [14]: > 64 µg/mL
MIC [15]: > 64 µg/mL
MIC [16]: > 64 µg/mL
MIC [17]: > 64 µg/mL
MIC [3]: < 0.25 µg/mL

GENTAMICIN
MIC [1]: 0.25 µg/mL
MIC [4]: 1 µg/mL
MIC [5]: 32 µg/mL
MIC [6]: 16 µg/mL
MIC [7]: 2 µg/mL
MIC [8]: 1 µg/mL
MIC [9]: > 64 µg/mL
MIC [10]: > 64 µg/mL
MIC [11]: > 64 µg/mL
MIC [12]: > 64 µg/mL
MIC [13]: 0.25 µg/mL
MIC [14]: 1 µg/mL
MIC [15]: > 64 µg/mL
MIC [16]: > 64 µg/mL
MIC [17]: > 64 µg/mL
